Active and inactive are the calls of the source. The calls are words filed in the database; no cut-off is given here.
Experiments:
D(1A) dopamine receptor = D(1A) dopamine receptor (Rattus norvegicus, UniProt P18901); assay: Displacement of [3H]SCH23390 from dopamine D1 receptor in Wistar rat striatal membrane by liquid scintillation counting; format: cell membranes, Striatum
Outline: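 Female Wistar rat striatum homogenized in 50 mM Tris-HCl pH 7.4, then washed twice at 49,000g. Membranes were resuspended in Tris-ions buffer (NaCl, CaCl2, KCl, MgCl2, 0.1% ascorbate). [3H]-SCH23390 displacement was read by filtration and scintillation counting. Ki was derived using KD 0.36 nM; 3–6 independent runs in duplicate, mean SEM.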

D(2) dopamine receptor = D(2) dopamine receptor (Rattus norvegicus, UniProt P61169); assay: Displacement of [3H]raclopride from dopamine D2 receptor in Wistar rat striatal membrane by liquid scintillation counting; format: cell membranes, Striatum
Outline: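 Striata from female Wistar rats (200–220 g) were homogenized in 50 mM Tris-HCl (pH 7.4) and centrifuged twice at 49,000g for 15 min at 4 °C. Membranes were resuspended in Tris buffer containing 120 mM NaCl, 2 mM CaCl₂, 5 mM KCl, 1 mM MgCl₂ and 0.1% ascorbic acid (pH 7.4). Samples were filtered, washed with cold buffer and counted by scintillation. Ki was derived using a [³H]raclopride KD of 1,25 nM, from 3–6 determinations run in duplicate.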

Rattus norvegicus = species: Rattus norvegicus; assay: Selectivity for Wistar rat dopamine D2 receptor over Wistar rat dopamine D1 receptor
[1] = biological target: Sodium-dependent dopamine transporter (Rattus norvegicus) (UniProt P23977); assay: Inhibition of DAT in Wistar rat striatal synaptosomes at 100 uM by [3H]dopamine uptake assay; format: subcellular; settings: Brain
Outline: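 Synaptosomes were prepared from female Wistar rat striatum at 0–4 °C. Tissue was homogenized in 0.32 M sucrose, spun twice at 1000g for 10 min, and the pooled supernatants were spun at 16,000g for 30 min. The pellet was taken up in Krebs medium (pH 7.6, with glucose). Samples were preincubated for 10 min at 37 °C with pargyline, then given 0.5 nM final [³H]dopamine for 10 min. Uptake was stopped by ice-cold dilution and rapid fiberglass filtration.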

Mus musculus [2] = assay: Antidepressant-like activity in NMRI mouse assessed as increase in locomotor activity at 0.01 mg/kg, ip after 6 mins by photoelectronic actimeter method; format: functional; settings: route intraperitoneal
Outline: (§1)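 Naive male NMRI mice (25–30 g), n = 10/group; single ip injection (10 mL/kg, saline vehicle) 30 min before test, during the dark phase. Photoelectronic actimeter with two perpendicular infrared beams; beam crossings counted cumulatively at 6-min intervals over a 30-min session. Vs vehicle by ANOVA and Fisher PLSD; mean SD.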

Mus musculus [3] = assay: Antidepressant-like activity in NMRI mouse assessed as increase in locomotor activity at 0.01 mg/kg, ip after 12 mins by photoelectronic actimeter method; format: functional; settings: route intraperitoneal; outline: as §1
Mus musculus [4] = assay: Antidepressant-like activity in NMRI mouse assessed as increase in locomotor activity at 0.01 mg/kg, ip after 18 mins by photoelectronic actimeter method; format: functional; settings: route intraperitoneal; outline: as §1
Mus musculus [5] = assay: Antidepressant-like activity in NMRI mouse assessed as increase in locomotor activity at 0.01 mg/kg, ip after 24 mins by photoelectronic actimeter method; format: functional; settings: route intraperitoneal; outline: as §1
Mus musculus [6] = assay: Antidepressant-like activity in NMRI mouse assessed as increase in locomotor activity at 0.01 mg/kg, ip after 30 mins by photoelectronic actimeter method; format: functional; settings: route intraperitoneal; outline: as §1
Mus musculus [7] = assay: Antidepressant-like activity in NMRI mouse assessed as increase in locomotor activity at 0.04 mg/kg, ip after 6 mins by photoelectronic actimeter method; format: functional; settings: route intraperitoneal; outline: as §1
Mus musculus [8] = assay: Antidepressant-like activity in NMRI mouse assessed as increase in locomotor activity at 0.04 mg/kg, ip after 12 mins by photoelectronic actimeter method; format: functional; settings: route intraperitoneal; outline: as §1
Mus musculus [9] = assay: Antidepressant-like activity in NMRI mouse assessed as increase in locomotor activity at 0.04 mg/kg, ip after 18 mins by photoelectronic actimeter method; format: functional; settings: route intraperitoneal; outline: as §1
Mus musculus [10] = assay: Antidepressant-like activity in NMRI mouse assessed as increase in locomotor activity at 0.04 mg/kg, ip after 24 mins by photoelectronic actimeter method; format: functional; settings: route intraperitoneal; outline: as §1
Mus musculus [11] = assay: Antidepressant-like activity in NMRI mouse assessed as increase in locomotor activity at 0.04 mg/kg, ip after 30 mins by photoelectronic actimeter method; format: functional; settings: route intraperitoneal; outline: as §1
Mus musculus [12] = assay: Antidepressant-like activity in NMRI mouse assessed as increase in locomotor activity at 0.2 mg/kg, ip after 6 mins by photoelectronic actimeter method; format: functional; settings: route intraperitoneal; outline: as §1
Mus musculus [13] = assay: Antidepressant-like activity in NMRI mouse assessed as increase in locomotor activity at 0.2 mg/kg, ip after 12 mins by photoelectronic actimeter method; format: functional; settings: route intraperitoneal; outline: as §1
Mus musculus [14] = assay: Antidepressant-like activity in NMRI mouse assessed as increase in locomotor activity at 0.2 mg/kg, ip after 18 mins by photoelectronic actimeter method; format: functional; settings: route intraperitoneal; outline: as §1
Mus musculus [15] = assay: Antidepressant-like activity in NMRI mouse assessed as increase in locomotor activity at 0.2 mg/kg, ip after 24 mins by photoelectronic actimeter method; format: functional; settings: route intraperitoneal; outline: as §1
Mus musculus [16] = assay: Antidepressant-like activity in NMRI mouse assessed as increase in locomotor activity at 0.2 mg/kg, ip after 30 mins by photoelectronic actimeter method; format: functional; settings: route intraperitoneal; outline: as §1
Mus musculus [17] = assay: Antidepressant-like activity in NMRI mouse assessed as increase in locomotor activity at 1 mg/kg, ip after 6 mins by photoelectronic actimeter method; format: functional; settings: route intraperitoneal; outline: as §1
Mus musculus [18] = assay: Antidepressant-like activity in NMRI mouse assessed as increase in locomotor activity at 1 mg/kg, ip after 12 mins by photoelectronic actimeter method; format: functional; settings: route intraperitoneal; outline: as §1
Mus musculus [19] = assay: Antidepressant-like activity in NMRI mouse assessed as increase in locomotor activity at 1 mg/kg, ip after 18 mins by photoelectronic actimeter method; format: functional; settings: route intraperitoneal; outline: as §1
Mus musculus [20] = assay: Antidepressant-like activity in NMRI mouse assessed as increase in locomotor activity at 1 mg/kg, ip after 24 mins by photoelectronic actimeter method; format: functional; settings: route intraperitoneal; outline: as §1
Mus musculus [21] = assay: Antidepressant-like activity in NMRI mouse assessed as increase in locomotor activity at 1 mg/kg, ip after 30 mins by photoelectronic actimeter method; format: functional; settings: route intraperitoneal; outline: as §1
Mus musculus [22] = assay: Antidepressant-like activity in NMRI mouse assessed as increase in locomotor activity at 5 mg/kg, ip after 6 mins by photoelectronic actimeter method; format: functional; settings: route intraperitoneal; outline: as §1
Mus musculus [23] = assay: Antidepressant-like activity in NMRI mouse assessed as increase in locomotor activity at 5 mg/kg, ip after 12 mins by photoelectronic actimeter method; format: functional; settings: route intraperitoneal; outline: as §1
Mus musculus [24] = assay: Antidepressant-like activity in NMRI mouse assessed as increase in locomotor activity at 5 mg/kg, ip after 18 mins by photoelectronic actimeter method; format: functional; settings: route intraperitoneal; outline: as §1
Mus musculus [25] = assay: Antidepressant-like activity in NMRI mouse assessed as increase in locomotor activity at 5 mg/kg, ip after 24 mins by photoelectronic actimeter method; format: functional; settings: route intraperitoneal; outline: as §1
Mus musculus [26] = assay: Antidepressant-like activity in NMRI mouse assessed as increase in locomotor activity at 5 mg/kg, ip after 30 mins by photoelectronic actimeter method; format: functional; settings: route intraperitoneal; outline: as §1
Mus musculus [27] = assay: Antidepressant-like activity in NMRI mouse assessed as increase in locomotor activity at 25 mg/kg, ip after 6 mins by photoelectronic actimeter method; format: functional; settings: route intraperitoneal; outline: as §1
Mus musculus [28] = assay: Antidepressant-like activity in NMRI mouse assessed as increase in locomotor activity at 25 mg/kg, ip after 12 mins by photoelectronic actimeter method; format: functional; settings: route intraperitoneal; outline: as §1
Mus musculus [29] = assay: Antidepressant-like activity in NMRI mouse assessed as increase in locomotor activity at 25 mg/kg, ip after 18 mins by photoelectronic actimeter method; format: functional; settings: route intraperitoneal; outline: as §1
Mus musculus [30] = assay: Antidepressant-like activity in NMRI mouse assessed as increase in locomotor activity at 25 mg/kg, ip after 24 mins by photoelectronic actimeter method; format: functional; settings: route intraperitoneal; outline: as §1
Mus musculus [31] = assay: Antidepressant-like activity in NMRI mouse assessed as increase in locomotor activity at 25 mg/kg, ip after 30 mins by photoelectronic actimeter method; format: functional; settings: route intraperitoneal; outline: as §1
Mus musculus [32] = assay: Antidepressant-like activity in NMRI mouse assessed as increase in locomotor activity at 0.2 mg/kg, ip by photoelectronic actimeter method in presence of D2 receptor antagonist haloperidol; format: functional, organism-based; set-up: dose 0.2 mg/kg
Outline: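 Male NMRI mice, n = 10/group. Haloperidol 0.03 mg/kg sc given just before ip test compound (0.2 mg/kg) or saline, 30 min before testing. Spontaneous locomotion was counted as infrared beam crossings in a photoelectric actimeter over 30 min. Groups were compared by Fisher PLSD; mean SD.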

Mus musculus [33] = assay: Antidepressant-like activity in NMRI mouse assessed as reduction in immobility time at 0.01 mg/kg, ip by forced swimming test; format: functional, organism-based; set-up: dose 0.01 mg/kg
Outline: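 Male NMRI mice, 10/group, not pre-tested; ip dosing in saline 30 min before test. Each mouse swam 6 min in a cylinder (12 cm diameter, 13 cm water, 23–24 °C). Immobility was scored over the last 4 min after a 2-min delay. Imipramine 16 mg/kg was the reference. Analysis by ANOVA with Fisher PLSD.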

Mus musculus [34] = assay: Antidepressant-like activity in NMRI mouse assessed as reduction in immobility time at 0.01 mg/kg, ip by forced swimming test in presence of D2 receptor antagonist haloperidol; format: functional, organism-based; set-up: dose 0.01 mg/kg
Outline: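 Male NMRI mice, 10/group. Haloperidol 0.03 mg/kg sc was injected just before ip test compound, 30 min before a 6-min forced swim (water 23–24 °C, depth 13 cm). Immobility was measured during the final 4 min. Analysis by ANOVA with Fisher PLSD.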

Mus musculus [35] = assay: Antidepressant-like activity in NMRI mouse assessed as reduction in immobility time at 16 mg/kg, ip by forced swimming test relative to control; format: functional; set-up: scale not given: the % may be the effect or the level left; settings: route intraperitoneal
Outline: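 Naive male NMRI mice (25–30 g) were used in randomized groups of n = 10 and tested in the dark phase. Injections (10 mL/kg) were given 30 min before testing, and saline was the vehicle. Each animal, not pre-tested, swam for 6 min in a cylinder 12 cm wide holding 13 cm of water at 23–24 °C. Immobility was scored over the last 4 min, and groups were compared with ANOVA and Fisher PLSD.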

Chain of D(2) dopamine receptor (P61169 whole entry): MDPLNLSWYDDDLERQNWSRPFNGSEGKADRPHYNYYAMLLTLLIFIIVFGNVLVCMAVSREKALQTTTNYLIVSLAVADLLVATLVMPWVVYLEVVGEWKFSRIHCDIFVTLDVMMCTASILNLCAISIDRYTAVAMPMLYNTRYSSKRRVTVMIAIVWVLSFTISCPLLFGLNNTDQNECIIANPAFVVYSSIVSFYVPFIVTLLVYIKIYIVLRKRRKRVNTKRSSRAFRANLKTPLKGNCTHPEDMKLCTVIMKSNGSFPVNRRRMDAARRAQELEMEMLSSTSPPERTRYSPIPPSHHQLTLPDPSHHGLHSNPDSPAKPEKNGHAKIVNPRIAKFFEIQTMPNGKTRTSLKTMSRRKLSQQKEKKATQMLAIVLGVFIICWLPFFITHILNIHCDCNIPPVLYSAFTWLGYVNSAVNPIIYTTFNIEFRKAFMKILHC
Chain of Sodium-dependent dopamine transporter (Rattus norvegicus) (P23977 whole entry): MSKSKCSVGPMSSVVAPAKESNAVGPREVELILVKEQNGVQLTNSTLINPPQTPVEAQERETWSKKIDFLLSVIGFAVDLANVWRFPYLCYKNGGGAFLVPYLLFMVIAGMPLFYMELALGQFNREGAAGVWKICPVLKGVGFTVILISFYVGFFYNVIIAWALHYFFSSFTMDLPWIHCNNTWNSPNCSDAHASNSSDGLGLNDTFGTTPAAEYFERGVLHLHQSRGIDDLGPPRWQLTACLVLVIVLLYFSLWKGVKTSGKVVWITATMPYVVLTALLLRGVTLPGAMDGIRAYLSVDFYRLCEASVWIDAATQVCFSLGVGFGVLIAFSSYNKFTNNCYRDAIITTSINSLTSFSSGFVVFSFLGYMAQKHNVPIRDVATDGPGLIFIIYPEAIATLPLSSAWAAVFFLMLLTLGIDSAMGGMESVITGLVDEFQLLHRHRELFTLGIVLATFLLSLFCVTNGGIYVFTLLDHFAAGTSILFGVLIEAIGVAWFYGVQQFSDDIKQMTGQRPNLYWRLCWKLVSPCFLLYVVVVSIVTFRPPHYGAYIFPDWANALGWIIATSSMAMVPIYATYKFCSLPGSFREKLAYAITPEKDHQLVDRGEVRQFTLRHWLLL
Chain of D(1A) dopamine receptor (P18901 whole entry): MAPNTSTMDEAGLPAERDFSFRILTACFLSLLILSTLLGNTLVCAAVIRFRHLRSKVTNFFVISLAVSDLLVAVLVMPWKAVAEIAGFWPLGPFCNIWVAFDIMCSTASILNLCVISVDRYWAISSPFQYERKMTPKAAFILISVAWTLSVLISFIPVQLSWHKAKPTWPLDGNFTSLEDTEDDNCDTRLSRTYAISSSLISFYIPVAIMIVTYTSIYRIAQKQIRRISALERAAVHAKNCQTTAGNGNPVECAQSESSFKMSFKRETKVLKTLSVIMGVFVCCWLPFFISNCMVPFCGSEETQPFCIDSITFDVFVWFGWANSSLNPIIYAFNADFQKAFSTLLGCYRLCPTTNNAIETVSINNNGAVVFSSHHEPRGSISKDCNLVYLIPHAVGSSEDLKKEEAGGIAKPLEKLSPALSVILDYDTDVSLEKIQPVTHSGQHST

## CN1CCc2cc(Cl)c(O)cc2C1Cc1ccccc1 (centres undefined)
D(1A) dopamine receptor
  Ki: 111 nM
D(2) dopamine receptor; read-out: pKi (converted)
  Ki: 207 nM
Rattus norvegicus
  fold change (FC): 0.6
[1]
  Activity: inactive

## COc1cc2c(cc1Cl)CCN(C)C2Cc1ccccc1 (centres undefined)
D(1A) dopamine receptor
  Ki: 1640 nM
D(2) dopamine receptor; read-out: pKi (converted)
  Ki: 1530 nM
Rattus norvegicus
  fold change (FC): 0.8
[1]
  Activity: inactive

## CCCCC1c2cc(OC)c(Cl)cc2CCN1C (centres undefined)
D(1A) dopamine receptor
  Ki: 7280 nM
D(2) dopamine receptor; read-out: pKi (converted)
  Ki: 3770 nM
Rattus norvegicus
  fold change (FC): 2.7
[1]
  Activity: inactive

## Oc1cc2c(cc1Cl)CCNC2Cc1ccccc1 (centres undefined)
D(1A) dopamine receptor
  Ki: 326 nM
D(2) dopamine receptor; read-out: Ki
  Ki: 71 nM
D(2) dopamine receptor; read-out: pKi (converted)
  Ki: 66.4 nM
Rattus norvegicus
  fold change (FC): 4.8
[1]
  Activity: inactive

## CCCCC1NCCc2cc(O)c(Cl)cc21 (centres undefined)
D(1A) dopamine receptor
  Ki: 3230 nM
D(2) dopamine receptor; read-out: pKi (converted)
  Ki: 60.3 nM
Rattus norvegicus
  fold change (FC): 49
[1]
  Activity: inactive
Mus musculus [2]
  Activity: 72
Mus musculus [3]
  Activity: 105
Mus musculus [4]
  Activity: 133
Mus musculus [5]
  Activity: 147
Mus musculus [6]
  Activity: 153
Mus musculus [7]
  Activity: 102
Mus musculus [8]
  Activity: 142
Mus musculus [9]
  Activity: 170
Mus musculus [10]
  Activity: 185
Mus musculus [11]
  Activity: 200
Mus musculus [12]
  Activity: 115
Mus musculus [13]
  Activity: 186
Mus musculus [14]
  Activity: 219
Mus musculus [15]
  Activity: 255
Mus musculus [16]
  Activity: 277
Mus musculus [17]
  Activity: 122
Mus musculus [18]
  Activity: 200
Mus musculus [19]
  Activity: 257
Mus musculus [20]
  Activity: 307
Mus musculus [21]
  Activity: 340
Mus musculus [22]
  Activity: 153
Mus musculus [23]
  Activity: 276
Mus musculus [24]
  Activity: 345
Mus musculus [25]
  Activity: 411
Mus musculus [26]
  Activity: 464
Mus musculus [27]
  Activity: 170
Mus musculus [28]
  Activity: 260
Mus musculus [29]
  Activity: 319
Mus musculus [30]
  Activity: 367
Mus musculus [31]
  Activity: 426
Mus musculus [32]
  Activity: inactive
Mus musculus [33]
  Activity: Active
Mus musculus [34]
  Activity: inactive

## CN(C)CCCN1c2ccccc2CCc2ccccc21 [IMIPRAMINE]
Mus musculus [35]
  Activity: 32%

## CN1CCc2cc(Cl)c(O)cc2C1c1ccccc1 (centres undefined)
D(1A) dopamine receptor
  Ki: 40.3 nM
D(2) dopamine receptor; read-out: pKi (converted)
  Ki: 504 nM
Rattus norvegicus
  fold change (FC): 0.07
[1]
  Activity: inactive

From ChEMBL document CHEMBL1154100, “Tetrahydroisoquinolines as dopaminergic ligands: 1-Butyl-7-chloro-6-hydroxy-tetrahydroisoquinoline, a new compound with antidepressant-like activity in mice” (Bioorg Med Chem, 2009)
